Results gathered from unrelated publications.
pEC50, pIC50, pKi: −log10 of the molar value.
BCHE: Cholinesterase (BCHE, Equus caballus, UniProt P81908)
C3AR1: C3a anaphylatoxin chemotactic receptor (C3AR1, Homo sapiens, UniProt Q16581)

SMILES	target	observed	mode	method	endpoint	value
O=C(N1CCC2(CC1)C[C@@H](CN1CCCCS1(=O)=O)CCO2)C1(c2ccccc2)CCCC1	DHX58 (Homo sapiens, UniProt Q96C10)	ATPase activity	inhibitor	–	pIC50	< 4.30
COc1ccc(-c2csc(N/N=C(/C=C/c3c(Cl)cccc3Cl)C(=O)O)n2)cc1	BCHE	enzyme activity	inhibitor	–	pIC50	5.30
COc1cc(CCC(=O)N2CCC(Cc3ccccc3)CC2)ccc1OC(=O)N(C)C	BCHE	enzyme activity	inhibitor	Ellman	pIC50	5.89
CC(C)C[C@H](NC(=O)[C@@H](N)[C@@H](C)O)C(=O)N[C@@H](CCC(N)=O)C(=O)N1CCC[C@H]1C(=O)N1CCC[C@H]1C(=O)N[C@@H](C)C(=O)N[C@@H](CO)C(=O)N[C@@H](CO)C(=O)N[C@@H](CCCNC(=N)N)C(=O)N[C@H](CCCNC(=N)N)C(=O)N[C@@H](CCCNC(=N)N)C(=O)N[C@@H](Cc1c[nH]cn1)C(=O)N[C@@H](Cc1ccccc1)C(=O)N[C@@H](Cc1c[nH]cn1)C(=O)N[C@@H](Cc1c[nH]cn1)C(=O)N[C@@H](C)C(=O)N[C@@H](CC(C)C)C(=O)N1CCC[C@H]1C(=O)N1CCC[C@H]1C(=O)NCC(=O)N[C@@H](CCCNC(=N)N)C(=O)O	C3AR1	β-arrestin recruitment	agonist	–	pEC50	7.01
CCN(C)C(=O)Oc1ccc(/C=C/C(=O)NC2CCN(Cc3ccccc3)CC2)cc1	BCHE	enzyme activity	inhibitor	Ellman	pIC50	4.79
CC(C)C[C@H](NC(=O)[C@@H](N)[C@@H](C)O)C(=O)N[C@@H](CCC(N)=O)C(=O)N1CCC[C@H]1C(=O)N1CCC[C@H]1C(=O)N[C@@H](C)C(=O)N[C@@H](CO)C(=O)N[C@@H](CO)C(=O)N[C@@H](CCCNC(=N)N)C(=O)N[C@H](CCCNC(=N)N)C(=O)N[C@@H](CCCNC(=N)N)C(=O)N[C@@H](Cc1c[nH]cn1)C(=O)N[C@@H](Cc1ccccc1)C(=O)N[C@@H](Cc1c[nH]cn1)C(=O)N[C@@H](Cc1c[nH]cn1)C(=O)N[C@@H](C)C(=O)N[C@@H](CC(C)C)C(=O)N1CCC[C@H]1C(=O)N1CCC[C@H]1C(=O)N[C@@H](C)C(=O)N[C@@H](CCCCNC(=N)N)C(=O)O	C3AR1	G protein activation	agonist	BRET	pEC50	6.59
CC(C)(C)OC(=O)NC1CCCN(C(=O)/C=C/c2ccc(Cl)cc2)C1 (stereo not shown)	BCHE	enzyme activity	inhibitor	Ellman	pIC50	< 4.30
COc1cc2c(cc1OC)CN(CCc1ccc(NC(=O)c3cccc4c(=O)c5cccc(OC)c5[nH]c34)cc1)CC2	D(1A) dopamine receptor (DRD1, Homo sapiens, UniProt P21728)	cell-free assay	–	–	pKi	< 5.00
O=C(O)C(/C=C/c1ccc(Cl)cc1)=N\Nc1nc(-c2ccccc2)cs1	BCHE	enzyme activity	inhibitor	–	pIC50	5.69
CCOc1ccc(/C=C/C(=O)N2CCCC(NC(=O)OC(C)(C)C)C2)cc1OC (stereo not shown)	BCHE	enzyme activity	inhibitor	Ellman	pIC50	4.87
